The source made the active and inactive calls.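 How the source made its calls: active means IC50 at or below 20 µM in the 24 hour cytotoxicity test; inactive means the rest.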
Tested on: CHO-CHOP cells viability, ATPLite luminescence, 24 h
Test: cytotoxicity in CHO-CHOP reporter cells, SAR follow-up, cytotoxicity control for UPR apoptotic arm activator project, cell-based, 24 h exposure, ATPLite luminescence (AID 588556)
Outline: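 Test system: CHO-CHOP cells. Quantity: 500 cells/well. Buffer or medium: F12 medium with 10% fetal bovine serum. Dosing: dose series, DMSO ≤1% final. Timing: 16-18 h cell pre-culture, 24 h compound treatment, 37 °C. Measured by: ATP-dependent luminescence with ATPLite 1-Step reagent. Controls: tunicamycin 10 µg/mL final as positive control, DMSO alone as negative.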

SMILES	IC50
O=C(Nc1ccc(S(=O)(=O)N2CCNCC2)cc1)c1ccc([N+](=O)[O-])o1	> 80000 nM (inactive)
O=C(Nc1ccc(S(=O)(=O)C2CCCCC2)cc1)c1ccc([N+](=O)[O-])o1	26700 nM (inactive)
Cc1cc(C)c2nc(NC(=O)c3ccccn3)sc2c1	5310 nM
O=C(Nc1nc2cccc(F)c2s1)c1ccccn1	2350 nM
CC1CN(S(=O)(=O)c2ccc(NC(=O)c3ccc([N+](=O)[O-])o3)cc2)CC(C)O1 (stereo not given)	51400 nM (inactive)
CC(C)(C)C1CCN(S(=O)(=O)c2ccc(NC(=O)c3ccc([N+](=O)[O-])o3)cc2)CC1	2420 nM
O=C(Nc1nc2c(F)cccc2s1)c1ccccn1	1580 nM
O=C(Nc1ccc(S(=O)(=O)N2CCC3(CCCCC3)CC2)cc1)c1ccc([N+](=O)[O-])o1	1160 nM
O=C(Nc1nc2ccc(F)c(F)c2s1)c1ccccn1	1420 nM
O=C(Nc1nc2ccc(F)cc2s1)c1ccccn1	1930 nM
O=C(Nc1ccc(S(=O)(=O)N2CCC(F)CC2)cc1)c1ccc([N+](=O)[O-])o1	32600 nM (inactive)
O=C(Nc1nc2c(F)cc(F)cc2s1)c1ccccn1	1400 nM
O=C(Nc1ccc(S(=O)(=O)N2CCCC2)cc1)c1ccc([N+](=O)[O-])o1	25000 nM (inactive)
O=C(Nc1nc2cc(F)c(F)cc2s1)c1ccccn1	2660 nM
CC1(C)CCN(S(=O)(=O)c2ccc(NC(=O)c3ccc([N+](=O)[O-])o3)cc2)CC1	12600 nM
O=C(Nc1ccc(S(=O)(=O)N2CCC(O)CC2)cc1)c1ccc([N+](=O)[O-])o1	45900 nM (inactive)
O=C(Nc1nc2c(Cl)cc(Cl)cc2s1)c1ccccn1	13300 nM
O=C(Nc1ccc(S(=O)(=O)N2CCOCC2)cc1)c1ccc([N+](=O)[O-])s1	> 80000 nM (inactive)
O=C(Nc1nc2c(F)ccc(F)c2s1)c1ccccn1	1670 nM
O=C(Nc1ccc(S(=O)(=O)N2CCOCC2)cc1)c1ccc([N+](=O)[O-])o1	53500 nM (inactive)
O=C(Nc1nc2cc(F)ccc2s1)c1ccccn1	1570 nM
O=C(Nc1nc2c(F)c(F)ccc2s1)c1ccccn1	1680 nM
O=C(Nc1ccc(S(=O)(=O)C2CCOCC2)cc1)c1ccc([N+](=O)[O-])o1	66300 nM (inactive)
O=C(Nc1nc2ccc(Cl)cc2s1)c1ccccn1	1230 nM
O=C(Nc1ccc(S(=O)(=O)c2ccccc2)cc1)c1ccc([N+](=O)[O-])o1	40400 nM (inactive)
O=C(Nc1ccc(S(=O)(=O)N2CCCCC2)cc1)c1ccc([N+](=O)[O-])o1	> 80000 nM (inactive)
O=C(Nc1nc2ccc(C(F)(F)F)cc2s1)c1ccccn1	1220 nM
O=C(Nc1ccc(S(=O)(=O)N2CCC(Cl)CC2)cc1)c1ccc([N+](=O)[O-])o1	66800 nM (inactive)
O=C(Nc1nc2cc(F)cc(F)c2s1)c1ccccn1	1830 nM
CC1CCN(S(=O)(=O)c2ccc(NC(=O)c3ccc([N+](=O)[O-])o3)cc2)CC1	> 80000 nM (inactive)

From PubChem BioAssay AID588556 (Sanford-Burnham Center for Chemical Genomics, 2011)
